XBP1 UPR activ: activators of adaptive arm of unfolded protein response (XBP1); activation, % at 20 µM; hit rate 0.33% among 330,000; CHO-XBP1 luciferase reporter, IRE1-XBP1 UPR activation, luminescence; percent of tunicamycin response, DMSO as zero;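 active = versus positive control, 20 µM dose yields 30% or more activation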
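Assay system: CHO-XBP1 luciferase reporter cells; Schedule: 6 h treatment, 37 °C; Detection: glow luminescence from Steady-Glo reagent; Benchmarks: high control tunicamycin 10 µg/mL final, low control DMSO vehicle only.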
MC4R antagonist: human MC4R antagonism in cAMP assay. P32245. MC4R-expressing cells, MTII-stimulated cAMP, LANCE TR-FRET. inhibition, % at 6.5 µM. hit rate 0.48% among 360,000. AID 540295;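 active = inhibition above its plate's cutoff, the mean of tested wells on that plate plus 3 SD, cut at about 29% in these data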
Target sequence (P32245 whole entry, looked up): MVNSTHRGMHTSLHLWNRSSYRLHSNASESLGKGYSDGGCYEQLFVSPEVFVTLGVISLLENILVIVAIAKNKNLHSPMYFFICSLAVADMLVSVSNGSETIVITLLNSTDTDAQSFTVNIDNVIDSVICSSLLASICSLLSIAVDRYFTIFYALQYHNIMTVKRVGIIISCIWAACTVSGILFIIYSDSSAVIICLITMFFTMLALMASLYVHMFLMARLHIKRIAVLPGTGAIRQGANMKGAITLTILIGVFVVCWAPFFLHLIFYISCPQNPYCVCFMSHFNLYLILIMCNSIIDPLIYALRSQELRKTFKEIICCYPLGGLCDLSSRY
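system = U2OS cells with stable human MC4R expression | also added = Melanotan II challenge after compound preincubation | dosing = one concentration, 6.5 µM nominal | incubation = compound 30 min, challenge 1 h, detection 1 h | measured by = TR-FRET with Eu-cAMP and labeled anti-cAMP, 671 nm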
UPR CHOP act: apoptotic UPR (CHOP) activation; CHO-CHOP luciferase reporter, luminescence; percent of tunicamycin response over DMSO baseline; activation, % at 10 µM; hit rate 0.34% among 330,000; AID 449763;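 active = at 10 µM dose, activation of 40% or more, normalized to positive control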
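System: CHO CHOP reporter cells. Amount: 500 cells per well. Buffer or medium: F12 medium, 10% FBS. Compound dosing: one dose, 10 µM in 0.5% DMSO. Incubation: 6 h compound exposure at 37 °C after overnight seeding. Technique: Steady-Glo luciferase luminescence. Benchmarks: tunicamycin and DMSO controls.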
Bfl-1 A1 inh: inhibitors of the anti-apoptotic protein A1, read as caspase activation; caspase activation, % (test concentration not listed); hit rate 0.066% among 330,000; MEF A1-2A-BIM cells, Caspase-Glo 3/7 luminescence, 3 h; percent of clofoctol response, vehicle zero;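 active = over half of replicate activation scores above 10%, or exactly half above 10 with the replicate mean above 10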
MC4R barr agon: human MC4R agonism via beta-arrestin; U2OS MC4R beta-arrestin complementation, luminescence; percent of melanotan II response, DMSO zero; hit rate 0.98% among 360,000; activation, % at 8.9 µM; P32245;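 active = activation above a per-plate cutoff, the mean activation of sample wells on that plate plus 3 SD, cut at about 8% in these data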
U2OS cAMP counter: nonselective cAMP signaling inhibitor, MC4R antagonist counter-screen; shares compounds with MC4R antagonist; AID 602193; parental U2OS, forskolin cAMP, LANCE TR-FRET; inhibition, % at 6.5 µM; hit rate 26% among 1,600;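 active = mean inhibition over triplicates above the low-control well mean plus 3 SD, set per campaign, cut at about 13% in these data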;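 note: signal is single emission at 671 nm which falls as cellular cAMP rises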
MC4R antag conf: human MC4R cAMP antagonism confirmation; shares compounds with MC4R antagonist; MC4R-expressing cells, MTII-stimulated cAMP, TR-FRET; inhibition, % at 6.5 µM; hit rate 27% among 1,600; AID 602195; in the data active = inhibition above about 29%
A number is an active result; – = inactive; · = not tested or not shown; ! = not active in a repeat. Compounds with a hit are over-represented: about 2% of the library has one in this group of screens.

SMILES	XBP1 UPR activ	MC4R antagonist	UPR CHOP act	Bfl-1 A1 inh	MC4R barr agon	U2OS cAMP counter	MC4R antag conf
C=CCOc1ccc(C[C@H](N)C(=O)NC[C@H]2O[C@@H](n3cc(C)c(=O)[nH]c3=O)C[C@@H]2O)cc1	·	–	·	·	–	·	·
CC1=NNC(=O)/C1=C\c1cn(-c2ccccc2)nc1-c1ccccc1	·	51	·	–	–	26	57
COc1cc(OC)cc(OC(=O)C2CCN(C(=O)c3ccc(Cl)cc3)CC2)c1	–	29.1	–	–	–	–	–
Cc1ccc(-n2nnnc2SCC(=O)NC(=O)Nc2ccc3c(c2)OCCO3)cc1	–	–	–	–	–	·	·
O=S(=O)(c1ccc(Br)c2nsnc12)N1CCOCC1	–	30	–	–	–	–	–
COc1ccc(Oc2c(Cl)cnn(-c3ccc(Cl)c(Cl)c3)c2=O)cc1	–	–	–	–	–	·	·
CCCNC(=O)C1(C)CCCN(C(=O)c2cccc(C(F)(F)F)c2)C1 (centres undefined)	·	–	·	·	–	·	·
CCOc1ccc(N(C)S(=O)(=O)c2ccc(C)c(C(=O)N3CCN(Cc4ccc5c(c4)OCO5)CC3)c2)cc1	–	–	–	–	–	·	·
COc1ccccc1N(C)S(=O)(=O)c1ccc(Cl)c(C(=O)Nc2ccccc2N2CCOCC2)c1	·	–	·	·	–	·	·
COc1ccc(OC)c2[nH]c(=O)c(CCNC(=O)C(=O)c3c(C)[nH]c4ccccc34)cc12	–	31	–	–	–	–	–
Cc1ccc(S(=O)(=O)C=CS(=O)(=O)c2ccc(C)cc2)cc1	·	42	·	·	–	–	–
CN(CC(=O)Nc1cccc(F)c1)CC(=O)NC(c1ccccc1)c1ccccc1	–	–	–	·	–	·	·
COc1cccc(S(=O)(=O)N(C)C[C@H]2OCc3cnnn3CCCC(=O)N([C@H](C)CO)C[C@H]2C)c1	·	–	·	·	–	·	·
Cc1cccnc1C(NC(=O)C1CCN(CCCc2ccccc2)CC1)c1ccc(F)cc1 (centres undefined)	·	–	·	·	–	·	·
COC(=O)[C@H](CC(C)C)N1Cc2cc(OC)cc(OC)c2-c2ccccc2S1(=O)=O	–	–	–	·	–	·	·
COc1cccc(-c2sc3ccc(OC)cc3c2-c2ccc(O)cc2)c1	–	–	–	–	–	·	·
O=C(CSc1nc2cc(Cl)ccc2s1)NC1CCCc2ccccc21 (centres undefined)	–	–	–	–	–	·	·
COc1ccc(OCCn2c(C)c(/C=N/n3cnnc3)c3ccccc32)cc1	–	–	–	–	–	·	·
N=c1c2c(ncn1Cc1ccco1)Oc1cc(O)ccc1C2c1ccccc1 (centres undefined)	–	33	–	–	–	–	–
Cc1ccc(S(=O)(=O)NCC(=O)OC(C)C(=O)c2ccccc2)cc1 (centres undefined)	–	–	–	–	–	·	·
CC1CCN(C(=O)c2ccc3c(c2)NC(=O)/C(=C/c2ccccc2)S3)CC1	–	35	–	–	8.8	–	–
CN1C(=O)CCS(=O)(=O)C1c1ccc(Cl)c(Cl)c1 (centres undefined)	·	–	·	·	–	·	·
CCOC(=O)c1sc(NC(=O)CCN2CCN(CC)CC2)c(C(=O)OCC)c1C	–	42	–	–	–	–	–
COc1ccccc1/C=C/C(=O)c1cc(Br)ccc1OC(=O)c1ccco1	–	–	–	–	–	·	·
OC[C@H]1O[C@@H](c2nc3ccc(-c4nc(-c5ccc(Br)cc5)no4)cc3[nH]2)C[C@@H]1O	·	–	·	·	–	·	·
SMILES	XBP1 UPR activ	MC4R antagonist	UPR CHOP act	Bfl-1 A1 inh	MC4R barr agon	U2OS cAMP counter	MC4R antag conf
Cc1ccc(-c2ccc(CN3C(CC(C)C)C(=O)N(Cc4cn(CC5CCCCC5)nn4)CCS3(=O)=O)cc2)cc1 (centres undefined)	·	–	·	·	–	·	·
CCOC(=O)N1CCN(CCC(=O)c2ccc(OC)cc2)CC1	–	33	–	–	–	–	–
CC(=O)Nc1cc(-c2cccc(C(=O)NCCN(C)C)c2)cn2c(-c3ccccc3)cnc12	·	–	·	·	–	·	·
COc1ccc(NC(=O)CN2c3cccc4cccc(c34)S2(=O)=O)cc1OC	·	–	·	·	–	·	·
C#CC(=O)N(c1ccc(OC)cc1OC)C(C(=O)NC1CCCC1)c1cccs1 (centres undefined)	–	42.8	–	–	9.0	–	41.7
CCOC(=O)C1CCCN(S(=O)(=O)c2cnc(Cl)c(Br)c2)C1 (centres undefined)	–	52	–	–	–	15	38
CC(=O)NC(C)(c1ccccc1)c1nc(-c2cccc(C(F)(F)F)c2)cs1 (centres undefined)	·	–	·	·	–	·	·
CCOc1ccc(N2C(=O)C3C(c4ccccc4F)NN(C(=O)c4ccc(C)cc4)C3C2=O)cc1 (centres undefined)	–	30	–	–	–	–	–
COc1ccc(NC(=O)CCCCCN2C(=O)c3cccc([N+](=O)[O-])c3C2=O)c(OC)c1	–	–	–	–	–	·	·
CCc1nc2ccc(C(=O)NCCOc3ccc(OC)cc3)cn2c1N(CC)Cc1ccc(OC)c(OC)c1	·	–	·	·	–	·	·
COc1ccc(-c2cc(C(=O)N(C)CC(=O)Nc3ccccc3C(F)(F)F)c3ccccc3n2)cc1OC	·	31	·	·	–	–	–
O=C1/C(=C/C=C/c2ccccc2)Oc2c1ccc(O)c2CN1CCN(CCO)CC1	–	–	–	–	–	·	·
O=C(Cn1ncc(Cl)c(Cl)c1=O)Nc1ccc2c(c1)OCO2	–	37	–	–	–	28	66
COc1ccc(NC(=O)CSc2nnc(CCC(=O)Nc3ccc(C)c(Cl)c3)n2C)cc1	–	–	–	–	–	·	·
O=C(CN1C(=O)c2cccc([N+](=O)[O-])c2C1=O)N1CCN(c2ccc(F)cc2)CC1	–	34.4	–	–	–	26.7	43.4
COc1ccc(Oc2c(Cl)cnn(-c3ccc(F)cc3)c2=O)cc1	–	58	–	–	–	40	73
O=C(CS(=O)c1ccc(C(F)(F)F)cc1[N+](=O)[O-])Oc1ccc(Cl)cc1 (centres undefined)	–	33	–	–	–	–	–
COc1ccc(C(CNC(=O)c2cc(F)c(F)c(F)c2F)N2CCOCC2)cc1 (centres undefined)	–	31	–	–	–	19	36
COc1ccc(N2CCN(CCC(=O)c3ccc4ccccc4c3)CC2)cc1	–	29	–	–	–	–	–
CCCCN(Cc1ccco1)C(=O)C1CCCN(c2ncnc3c2nc2n3CCCCC2)C1 (centres undefined)	–	32	–	–	–	–	–
N#Cc1ccccc1NC(=O)CSc1nnc(-c2ccncc2)o1	–	30	–	–	–	–	–

Screening results: PubChem BioAssay, several laboratories
